Assay outcomes (PubChem)
MBD2 inh – MBD2-methylated oligo binding inhibition; Q9UBB5; TR-FRET, MBD2 binding to methylated oligonucleotide; inhibition, % at 4.4 µM; actives 0.31% (n = 370,000); in the data active = inhibition above about 13%
LEDGF integ inh – blocks HIV-1 LEDGF/p75-dependent DNA integration | TR-FRET IN-LEDGF/p75 DNA integration, Eu/Cy5 | inhibition, % at 3.7 µM | actives 0.64% (n = 370,000);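 active = inhibition above the screen-wide mean plus 3 SD, cut at about 13% in these data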;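 also: signal is the Cy5 over europium emission ratio at 671 and 618 nm; 0% = plate median of compound wells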
TDP2 absorb – TDP2 (human) inhibition, absorbance primary screen; O95551; recombinant TDP2, T5PNP hydrolysis, p-nitrophenol absorbance 415 nm; inhibition, % at 12.8 µM; actives 0.34% (n = 370,000); AID 720702;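 active = inhibition above the mean of all tested compounds plus 3 SD, set per campaign, cut at about 25% in these data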;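 also: 0% = DMSO with enzyme and 100% = buffer with substrate but no TDP2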
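Test system: Human TDP2 enzyme | Reagent: 5 mM T5PNP | Compound dosing: 12.8 µM single point, 1% DMSO | Incubation: Enzyme reaction with compound for 2 h at 37 °C | Technique: p-Nitrophenol epi absorbance | Read-out: % inhibition relative to enzyme-containing and enzyme-free wells | Benchmarks: High control without enzyme, low control DMSO plus TDP2 | Replicates: Singlicate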
DDE Tn6 FP inh – DD(E)-Tn6 binding inhibition, primary FP screen | actives 0.21% (n = 370,000) | Fibrin DD(E) TRITC-Tn6 fluorescence polarization displacement | AID 720509 | inhibition, % at 8.3 µM;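 active = inhibition above a per-campaign cutoff: mean of compounds within control limits plus 3 SD, cut at about 15% in these data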;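 also: 0% = median of all compound wells on the plate and 100% = blocking peptide control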
UHRF1 binding – blocks human UHRF1 binding to methylated DNA | AID 687016 | Q96T88 | inhibition, % at 4.4 µM | UHRF1 binding to methylated oligo, TR-FRET | actives 0.75% (n = 370,000); in the data active = inhibition above about 21%;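 also: UHRF1 SRA domain binding a hemimethylated CpG hairpin DNA probe; 0% = median of test compound wells and 100% = reference inhibitor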
Target sequence (Q96T88 whole entry, looked up, the tested form may be a part): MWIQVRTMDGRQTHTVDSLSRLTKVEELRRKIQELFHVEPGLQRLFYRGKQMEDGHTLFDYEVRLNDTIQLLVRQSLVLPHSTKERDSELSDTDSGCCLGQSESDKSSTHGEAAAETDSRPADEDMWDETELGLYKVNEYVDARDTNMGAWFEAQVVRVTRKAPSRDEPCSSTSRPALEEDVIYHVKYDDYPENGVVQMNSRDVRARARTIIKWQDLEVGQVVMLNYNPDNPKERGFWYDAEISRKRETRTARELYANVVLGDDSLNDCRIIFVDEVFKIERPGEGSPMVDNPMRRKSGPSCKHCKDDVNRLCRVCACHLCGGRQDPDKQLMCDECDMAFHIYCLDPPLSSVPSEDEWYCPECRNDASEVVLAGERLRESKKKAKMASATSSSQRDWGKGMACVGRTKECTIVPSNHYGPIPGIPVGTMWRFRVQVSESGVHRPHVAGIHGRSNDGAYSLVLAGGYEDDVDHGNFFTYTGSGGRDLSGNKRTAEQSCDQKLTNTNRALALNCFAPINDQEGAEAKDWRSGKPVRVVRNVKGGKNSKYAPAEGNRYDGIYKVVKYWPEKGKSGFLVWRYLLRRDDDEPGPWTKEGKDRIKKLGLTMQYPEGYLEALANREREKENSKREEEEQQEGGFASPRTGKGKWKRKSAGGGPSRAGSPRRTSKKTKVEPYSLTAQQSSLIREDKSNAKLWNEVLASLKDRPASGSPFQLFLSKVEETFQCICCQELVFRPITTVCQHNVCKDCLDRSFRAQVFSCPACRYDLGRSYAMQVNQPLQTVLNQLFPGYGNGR
DDE Tn7 FP inh – DD(E)-Tn7 binding inhibition, primary FP screen. FP displacement of FITC-Tn7 peptide from fibrin DD(E); 0% = median of compound wells per plate. inhibition, % at 8.3 µM. actives 0.13% (n = 370,000);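 active = inhibition above the mean of compounds falling within the control limits plus 3 SD of them, cut at about 14% in these data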;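 also: 0% = plate median of compound wells and 100% = 10 µM Aha-Tn7 peptide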
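Also added: labelled Tn7 tracer, 0.1 µM; Assay system: human fibrin DD(E) protein; Amount: 2 µM fibrin DD(E); Schedule: 10 min compound pre-incubation, 3 h probe incubation at room temperature; Repeats: one replicate per compound; Read-out basis: percent inhibition; Measured by: fluorescence polarization of the labelled Tn7 tracer.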
DDE Tn7 confirm – confirmation of inhibitors of Tn7 binding to human fibrin DD(E). inhibition, % at 8.3 µM. actives 5% (n = 460). shares compounds with DDE Tn7 FP inh. FP displacement of TRITC-Tn7 peptide from DD(E); 0% set at plate's compound-well median. AID 720628;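 active = inhibition above the campaign cutoff, the mean of compounds within control limits plus 3 SD, cut at about 14% in these data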;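 also: 100% = median FP of high control wells holding Aha-Tn7 inhibitor peptide; displacers lower polarization since freed probe rises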
Tn7 DDE ctr – counter-screen for inhibitors of Tn7 peptide binding to fibrin DD(E); shares compounds with DDE Tn7 FP inh; inhibition, % at 8.3 µM; TRITC-Tn7 probe displacement, fluorescence polarization; actives 3% (n = 460); AID 720633;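 active = inhibition above the cutoff, the mean of compounds lying between the control bounds plus 3 SD of those compounds, cut at about 17% in these data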;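 also: 0% = median of compound sample wells and 100% = excess unlabeled Aha-Tn7 peptide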
* hit, by the source's call; / = not tested or not shown. Shown are actives, neighbours in structure and some others; about 1.9% of the full set was active somewhere.

SMILES	MBD2 inh	LEDGF integ inh	TDP2 absorb	DDE Tn6 FP inh	UHRF1 binding	DDE Tn7 FP inh	DDE Tn7 confirm	Tn7 DDE ctr
C#CCNc1ccc([N+](=O)[O-])cc1	-2	-2	-4	-1	-4	19*	14	2
CC(C)c1[nH]nc2c1C(c1ccc(Br)cc1)NC2=O (centres undefined)	-3	-2	-2	-8	-1	3	/	/
Cn1cccc1C(=O)OCC(=O)NCc1ccc2c(c1)OCO2	-3	1	5	-3	-2	21*	4	3
C=CC[C@]12C[C@@]3(O[C@H](C4CCCCC4)N=C3C[C@H](c3ccc(OC)cc3)[C@H]1C)N(Cc1ccncc1)C2=O	-4	-2	-6	0	0	2	/	/
Cc1ccc(NC(=O)CS(=O)CC(=O)N(c2ccc(C)cc2)C(C)C(=O)NC2CCCCC2)cc1 (centres undefined)	-7	-4	0	13	-1	15*	9	7
CSCCCNC(=O)c1oc(=O)c2ccccc2c1-c1ccc(C)cc1	-4	0	4	7	-1	15*	-2	-3
O=C(OCc1cn(Cc2ccc(C(F)(F)F)cc2)nn1)N1CCOCC1	0	-5	0	-7	5	2	/	/
O=c1oc2c(O)cccc2cc1-c1nc2ccccc2[nH]1	-5	-2	5	-4	-22	36*	21*	-4
O=C(Nc1cccc(Cl)c1)N1CCCC1	3	3	1	6	0	14*	0	-2
CC(C)(C)c1cc(C(=O)N/N=C/c2ccc(F)cc2)n(-c2ccccc2)n1	7	2	-13	3	1	14*	3	-1
COC(=O)/C=C/C(=O)Nc1cccc(C(F)(F)F)c1	1	-3	-8	3	1	14*	-2	-3
COc1ccc(CNC(=O)c2sc3nc(C)c(Cl)c(C)c3c2N)cc1	-7	1	14	-8	-3	6	/	/
COc1ccccc1C(=O)N1CCN(C(=O)[C@H](CCc2ccccc2)NC(=O)[C@H]2O[C@@H](n3cnc4c(N)ncnc43)[C@H](O)[C@@H]2O)CC1	4	0	3	-7	-1	-1	/	/
O=C(Cn1cc(COc2ccc3ccc(=O)oc3c2)nn1)c1ccc(O)cc1	-6	7	0	1	9	2	/	/
CCn1nc(C)c(C2C(C#N)=C(N)OC3=C2C(=O)CCC3)c1C (centres undefined)	2	2	2	-3	1	0	/	/
CCOC(=O)c1[nH]ncc1CN1CCCC(C(=O)c2ccc(SC)cc2)C1 (centres undefined)	-6	1	4	12	3	3	/	/
CN(C)c1ccc(C(=O)NCC2CCN(C(=O)C(=O)c3cccs3)CC2)cc1	-1	-1	-7	-10	-2	-2	/	/
CC[C@@]12C(=O)N(c3ccc(OC)cc3)C(=O)N1[C@H](c1ccc(Cl)cc1)[C@@H]1C(=O)N(C3CCCCC3)C(=O)[C@@H]12	0	-2	13	3	2	16*	7	-1
C[C@@H]1ON(C)[C@H]2C[C@H]3c4[nH]c5cccc(-c6cccc(F)c6)c5c4CCN3C(=O)[C@@H]12	-4	-1	-9	6	-2	-5	/	/
COc1ccccc1N1CCN(C(=O)c2oc3ccc(F)cc3c2C)CC1	4	0	2	-4	1	16*	0	-1
C/C(=N\N1CCN(Cc2ccc(Cl)cc2)CC1)c1ccc([N+](=O)[O-])cc1	-1	1	5	5	-3	15*	-4	-6
CCNC(=O)CCc1nc(-c2ccc(C(C)C)cc2)no1	4	0	7	-8	-2	7	/	/
CC1=C(c2ccccc2)C(=O)C(C)(C)CC1=O	7	-1	1	3	13	-10	/	/
Cc1ccc(Sc2ncccc2C(=O)NC2CCCCCC2)cc1C	-6	0	0	-5	1	-6	/	/
O=C1NC(=S)SC1=Cc1cccs1	-3	0	-14	8	0	14*	-6	-8
SMILES	MBD2 inh	LEDGF integ inh	TDP2 absorb	DDE Tn6 FP inh	UHRF1 binding	DDE Tn7 FP inh	DDE Tn7 confirm	Tn7 DDE ctr
N/C(=N\OC(=O)Cc1ccc(-c2ccccc2)cc1)c1cccc([N+](=O)[O-])c1	-1	-2	0	5	1	14*	8	5
O=C(c1cccc(S(=O)(=O)N2CCCCCC2)c1)N1CCN(c2ccccc2F)CC1	2	2	-8	3	-2	-4	/	/
CC1(C(=O)NS(=O)(=O)c2cccc(F)c2)CCN1C(=O)CCc1ccc(Cl)cc1Cl (centres undefined)	-7	-4	1	11	0	6	/	/
Cc1ccc(C)c(OCc2cc(C(=O)N3CCOCC3)no2)c1	1	-4	10	-1	2	0	/	/
CCOC(=O)CSc1nc(NCc2ccco2)c2ccccc2n1	0	-1	5	-3	-1	15*	1	-2
CN=c1sc(C(=O)Nc2ccccc2)c(C)n1C	-2	0	3	1	-2	-4	/	/
O=C1C=C(NCc2ccncc2)CC(c2ccccc2)C1 (centres undefined)	-1	0	0	2	0	6	/	/
COc1ccccc1OCC(=O)N1CCN(c2ccccc2OC)CC1	1	0	-5	-6	2	19*	-3	-7
CCN(Cc1ccccc1)S(=O)(=O)c1cc(C(=O)OC)n(C)c1	-2	1	2	-8	1	0	/	/
N#CC1=C(N)Oc2cc(N)ccc2C1c1ccsc1 (centres undefined)	-7	-3	11	8	-5	7	/	/
Cc1[nH]nc2c1C(c1cccc(C(F)(F)F)c1)N(Cc1ccccc1)C2=O (centres undefined)	6	2	0	0	3	6	/	/
Cc1cc(-c2ccc(C(C)C)c(S(=O)(=O)Nc3ccccn3)c2)on1	1	0	17	10	1	18*	-2	-7
Cc1cc2nc3c(=O)n(C4CCCCC4)c(=O)[nH]c3nc2cc1N	1	10	3	-4	-14	25*	17*	8
O=C(Cn1nnc(-c2ccc(F)cc2)n1)Nc1ccc2c(c1)OCCO2	0	1	-1	10	-2	15*	-5	-6
